Source: PubChem BioAssay
Calls of active or inactive are those of the source.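 The calls were made as follows: active = primary screen active whose calcium signal fell more than 3 SD beyond the full-serotonin control mean in both duplicate plates; inactive = the rest.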

assay: calcium flux inhibitors in TRPC4/5HT1a cells, confirmation, counter-screen for TRPC4 inhibitor project, cell-based, second counter screen, HEK293 TRPC4/5HT1a, Fluo-4 (AID 434978); conditions: Fluo-4 calcium flux, at 10 µM, serotonin added to trigger calcium flux;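 also: serotonin given first at submaximal then at maximal dose after compound preincubation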
Method in brief: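 Times: 110 s each for compound, submaximal and ECmax serotonin; Assay system: TRPC4/5HT1a HEK293 cells; Also added: serotonin, a submaximal addition followed by a maximal (ECmax) addition; Replicates: each compound tested on duplicate plates; Measured by: Fluo-4 calcium fluorescence.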

Compound | outcome
NC1=NC2(CCN(Cc3ccccc3)CC2)n2c(nc3ccccc32)N1 | inactive
COc1ccc(CN2CCC(N(CCc3ccccc3)Cc3ccccc3)CC2)c(OC)c1 | inactive
CCc1ccc(C(=O)c2cnc3ccc(OC)cc3c2N2CCN(CC)CC2)cc1 | inactive
S=C(NCCc1cnc[nH]1)NC1CCCC1 | inactive
O=C(NCc1ccccc1)C1=C[C@H](c2ccccc2)C[C@H](OCc2ccc(CO)cc2)O1 | inactive
Cc1ccc(OCC(=O)N(C)CCc2ccccn2)cc1 | inactive
CC(C)(C)C(=O)/C=c1\s/c(=C\c2ccc(-c3ccc([N+](=O)[O-])cc3)o2)c(=O)n1CC(=O)NC(N)=O | inactive
NC(=O)C1CCCN(CCc2ccccc2)C1 (centres undefined) | inactive
Cc1cc2nc3s/c(=C/c4ccc(-c5ccccc5C(=O)O)o4)c(=O)n3c2cc1C | inactive
COc1ccc(CNCc2cn(-c3cccc(F)c3)nc2-c2ccc(C)o2)cc1 | inactive
CN(C)C(CNc1ccc(C(F)(F)F)cn1)c1ccccc1 (centres undefined) | inactive
CN(C)C(CNC(=O)c1cccc(S(=O)(=O)N(C)C)c1)c1ccccc1 (centres undefined) | inactive
CCCc1c(O)nc(SCCN(CC)CC)[nH]c1=O | inactive
CCC(=O)N1CCc2cc(Br)cc(S(=O)(=O)NCCCN(CC)Cc3ccccc3)c21 | inactive
Cc1ccc(Cn2c(SCCN3CCCCC3)nc3c2c(=O)n(C)c(=O)n3C)cc1 | inactive
O=C(O)C1C2C=CC(C2)C1C(=O)N1CCN(C/C=C/c2ccccc2)CC1 (centres undefined) | inactive
COc1ccc(C)c(NC(=O)NCCc2cnc[nH]2)c1 | inactive
OCCC1CN(Cc2ccccc2-c2ccco2)CCN1Cc1ccccc1 (centres undefined) | inactive
COc1ccc(CCN(C)C(=O)C2CCCN(C3CCN(Cc4ccccc4)CC3)C2)cc1OC (centres undefined) | inactive
CCOc1ccc(S(=O)(=O)Nc2cccc(C(=O)NCC(c3ccccc3)N(C)C)c2)cc1 (centres undefined) | inactive

Compound | outcome
Cc1cc(C)cc(NC(=S)N2CCN(c3ncc(C(F)(F)F)cc3Cl)CC2)c1 | inactive
COc1ccc(C(CNC(=O)c2cccc(Br)c2)N2CCCC2)cc1 (centres undefined) | inactive
CC(C)n1cnc2c(N(C)c3ccccc3)nc(N(CCN(C)C)Cc3ccccc3)nc21 | inactive
Cc1cccn2c(CNCCc3ccccn3)c(C(=O)N3CCOCC3)nc12 | inactive
Cc1ccc(C)c(-n2cc(CNCCCn3cccn3)c(-c3ccccc3)n2)c1 | inactive
Cc1csc2c(N3CCN(C(=O)Nc4ccc(OC(F)(F)F)cc4)CC3)ncnc12 | inactive
CN(CCc1ccccn1)C(=S)Nc1cccc(S(=O)(=O)N(C)C)c1 | inactive
Cc1ccc(NC(=S)NC2CC3CCC(C2)N3Cc2ccco2)c(C)c1 (centres undefined) | inactive
COc1cc2c(cc1OC)C(C)N(C(=O)C(NC(=O)c1ccccc1)C(C)C)CC2 (centres undefined) | inactive
O=C(NC1CC1)C1=C[C@H](c2csc3ccccc23)C[C@H](OCc2ccc(CO)cc2)O1 | inactive
Clc1ccc2nc(N3CCNCC3)nc(-c3ccccc3)c2c1 | inactive
COc1ccc(C(CNC(=O)/C=C/c2c(Cl)nc3ccccn23)N(C)C)cc1 (centres undefined) | inactive
CC(=O)n1cc([C@H]2C=C(C(=O)NCc3ccccc3)O[C@@H](OCc3ccc(CO)cc3)C2)c2ccccc21 | inactive
CCCn1ncc(CN2CCC(n3nccc3NC(=O)CCc3ccccc3)CC2)c1C | inactive
CC(=O)NC(CC(=O)NCC(c1ccco1)N(C)C)c1ccccc1 (centres undefined) | inactive
COc1ccc(C(=O)NNC(=S)NC(=O)c2cccs2)cc1 | inactive
COCCn1nnnc1C(c1cc2ccc(OC)cc2[nH]c1=O)N1CCN(C2CCCCC2)CC1 (centres undefined) | inactive
O=C(c1sc2ccccc2c1Cl)N(Cc1ccccc1)C1CCS(=O)(=O)C1 (centres undefined) | inactive
O=c1c(Cc2ccc(F)cc2)c(O)ccn1CCc1cnc[nH]1 | inactive
